According to ChEMBL document CHEMBL2203103, “Discovery of a novel series of benzimidazole derivatives as diacylglycerol acyltransferase inhibitors” (Bioorg Med Chem Lett, 2012):
Blank lines part the entries; values can stand above or below the compound they belong to. Activity calls are given as the source filed them. The rule behind the calls is not given here.

Assays:
[1] = molecular target: T1, Diacylglycerol O-acyltransferase 1 (Rattus norvegicus, UniProt Q9ERM3); assay: (§1) Inhibition of DGAT in rat liver microsomes; parameters: species or system Microsome
T1 sequence (Q9ERM3 whole entry): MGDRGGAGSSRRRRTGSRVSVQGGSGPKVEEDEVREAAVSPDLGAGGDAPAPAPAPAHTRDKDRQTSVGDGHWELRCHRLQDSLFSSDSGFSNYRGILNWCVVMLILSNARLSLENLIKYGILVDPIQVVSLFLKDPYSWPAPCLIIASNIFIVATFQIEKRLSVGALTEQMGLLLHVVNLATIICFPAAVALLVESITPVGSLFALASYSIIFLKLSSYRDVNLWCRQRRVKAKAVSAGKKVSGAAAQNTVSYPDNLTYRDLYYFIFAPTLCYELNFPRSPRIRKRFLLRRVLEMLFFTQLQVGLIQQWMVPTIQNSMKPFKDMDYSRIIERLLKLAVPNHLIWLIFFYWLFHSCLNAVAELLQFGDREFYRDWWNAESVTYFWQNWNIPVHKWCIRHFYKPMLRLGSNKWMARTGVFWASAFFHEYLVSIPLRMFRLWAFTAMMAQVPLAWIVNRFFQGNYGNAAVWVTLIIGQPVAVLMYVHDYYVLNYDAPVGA
How it was run: (§2)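 DGAT activity was measured in microsomes prepared from rat liver, using a modified version of Coleman's method. IC₅₀ values were determined.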

[2] = molecular target: T2, Diacylglycerol O-acyltransferase 1 (Homo sapiens) (UniProt O75907); assay: Residual DGAT activity in human HepG2 cells using [14C]glycerol as substrate assessed as formation of [14C]-triglyceride at 3 uM by chromatographic analysis relative to control
T2 sequence (whole entry): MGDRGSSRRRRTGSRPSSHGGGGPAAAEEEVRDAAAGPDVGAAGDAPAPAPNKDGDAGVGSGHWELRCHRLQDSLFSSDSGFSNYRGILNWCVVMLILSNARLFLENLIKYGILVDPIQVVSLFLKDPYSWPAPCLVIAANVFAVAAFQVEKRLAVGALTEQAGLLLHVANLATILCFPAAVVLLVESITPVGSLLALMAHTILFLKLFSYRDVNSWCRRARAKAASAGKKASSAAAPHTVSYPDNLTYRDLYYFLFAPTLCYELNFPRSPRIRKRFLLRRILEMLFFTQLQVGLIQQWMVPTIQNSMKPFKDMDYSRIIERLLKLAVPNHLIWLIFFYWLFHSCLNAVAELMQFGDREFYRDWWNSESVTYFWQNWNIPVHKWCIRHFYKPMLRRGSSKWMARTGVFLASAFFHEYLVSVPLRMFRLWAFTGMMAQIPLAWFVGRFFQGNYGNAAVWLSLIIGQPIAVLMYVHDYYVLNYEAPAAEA

Mus musculus [3] = species: Mus musculus; assay: Antidyslipidemic activity in high fat diet-induced obese mouse assessed as increase in blood HDL-cholesterol level (reference value: 17.4 +/- 2.15 mg/dl); assay type: functional
Mus musculus [4] = assay: Antiobesity activity in high fat diet-induced obese mouse assessed as inhibition of body weight gain at 10 mg/kg after 5 weeks (reference value: 52.9 +/- 1.20 g); assay type: functional
Mus musculus [5] = assay: Antiobesity activity in high fat diet-induced obese mouse assessed as inhibition of body weight gain at 10 mg/kg after 2 weeks (reference value: 37.8 +/- 3.55 g); assay type: functional
[6] = molecular target: T2, Diacylglycerol O-acyltransferase 1 (Homo sapiens); assay: Residual DGAT activity in human HepG2 cells using [14C]acetate as substrate assessed as formation of [14C]-triglyceride at 10 uM by chromatographic analysis relative to control
Mus musculus [7] = assay: Antiobesity activity in high fat diet-induced obese mouse assessed as inhibition of body weight gain at 10 mg/kg after 1 week (reference value: 35.2 +/- 1.57 g); assay type: functional
Mus musculus [8] = species: Mus musculus; assay: Antidyslipidemic activity in high fat diet-induced obese mouse assessed as decrease in total blood triglyceride level (reference value: 120 +/- 11.2 mg/dl); assay type: functional
Mus musculus [9] = species: Mus musculus; assay: Antiobesity activity in high fat diet-induced obese mouse assessed as decrease in total fat (reference value: 6.75 +/- 1.18 %); assay type: functional; parameters: scale not given: the % may be the effect or the level left
How it was run: (§3)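 In 6-week-old male diet-induced obese mice, HFD-fed and individually housed (23 °C ± 3 °C, 12-h light–dark, food and water ad libitum), total and retroperitoneal fat were weighed after 5 weeks of treatment. Values are given as (tissue weight/body weight) × 100 and compared with normal-diet and untreated HFD groups.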

HepG2 = assay: Cytotoxicity against human HepG2 cells assessed as cell viability after 48 hrs by MTT assay; assay type: cell-based; conditions: hepg2, 48 h
How it was run: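 HepG2 cells were kept in DMEM with 10% heat-inactivated FBS and 1% penicillin–streptomycin at 37 °C in 5% CO₂. Cells were seeded at 2 × 10⁴ per well, exposed to compound for 48 h, and viability was read by MTT as formazan absorbance at 560 nm.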

Mus musculus [10] = species: Mus musculus; assay: Antidyslipidemic activity in high fat diet-induced obese mouse assessed as decrease in blood LDL-cholesterol level (reference value: 119 +/- 14.3 mg/dl); assay type: functional
Mus musculus [11] = species: Mus musculus; assay: Antidyslipidemic activity in high fat diet-induced obese mouse assessed as decrease in total blood cholesterol level (reference value: 160 +/- 13.9 mg/dl); assay type: functional
Mus musculus [12] = species: Mus musculus; assay: Antiobesity activity in high fat diet-induced obese mouse assessed as decrease in retroperitoneal fat (reference value: 1.41 +/- 0.29 %); assay type: functional; parameters: scale not given: the % may be the effect or the level left; how it was run: as §3
Mus musculus [13] = assay: Antiobesity activity in high fat diet-induced obese mouse assessed as inhibition of body weight gain at 10 mg/kg after 3 weeks (reference value: 45.9 +/- 2.29 g); assay type: functional
[14] = molecular target: T2, Diacylglycerol O-acyltransferase 1 (Homo sapiens); assay: Residual DGAT activity in human HepG2 cells using [14C]glycerol as substrate assessed as formation of [14C]-triglyceride at 10 uM by chromatographic analysis relative to control
Mus musculus [15] = assay: Antiobesity activity in high fat diet-induced obese mouse assessed as inhibition of body weight gain at 10 mg/kg after 4 weeks (reference value: 49.9 +/- 1.24 g); assay type: functional
Mus musculus [16] = species: Mus musculus; assay: Antiobesity activity in high fat diet-induced obese mouse assessed as decrease in abdominal and epididymal fat (reference value: 5.34 +/- […]); assay type: functional; parameters: scale not given: the % may be the effect or the level left
[17] = molecular target: T2, Diacylglycerol O-acyltransferase 1 (Homo sapiens); assay: Residual DGAT activity in human HepG2 cells using [14C]acetate as substrate assessed as formation of [14C]-triglyceride at 3 uM by chromatographic analysis relative to control
Mus musculus [18] = species: Mus musculus; assay: Antiobesity activity in high fat diet-induced obese mouse assessed as inhibition of body weight gain after 4 weeks (reference value: 49.9 +/- 1.24 g); assay type: functional
Mus musculus [19] = species: Mus musculus; assay: Antiobesity activity in high fat diet-induced obese mouse assessed as inhibition of body weight gain after 2 weeks (reference value: 37.8 +/- 3.55 g); assay type: functional
Mus musculus [20] = species: Mus musculus; assay: Antiobesity activity in high fat diet-induced obese mouse assessed as inhibition of body weight gain after 1 week (reference value: 35.2 +/- 1.57 g); assay type: functional
Mus musculus [21] = species: Mus musculus; assay: Antiobesity activity in high fat diet-induced obese mouse assessed as inhibition of body weight gain after 3 weeks (reference value: 45.9 +/- 2.29 g); assay type: functional
Mus musculus [22] = species: Mus musculus; assay: Antiobesity activity in high fat diet-induced obese mouse assessed as inhibition of body weight gain after 5 weeks (reference value: 52.9 +/- 1.20 g); assay type: functional
[23] = molecular target: T3, Diacylglycerol O-acyltransferase 1 (Rattus norvegicus) (UniProt Q9ERM3); assay: as §1; conditions: Microsome; how it was run: as §2
T3 sequence (whole entry): T1 sequence (Q9ERM3 whole entry)

IC50 [1]: 20 µM
SMILES: O=C(NCc1ccccn1)c1ccc2[nH]c(COc3ccc(C45CC6CC(CC(C6)C4)C5)cc3)nc2c1

IC50 [1]: 11.4 µM
SMILES: Cc1ccc(CNC(=O)c2ccc3nc(COc4ccc(C56CC7CC(CC(C7)C5)C6)cc4)[nH]c3c2)o1

IC50 [1]: 3.1 µM
SMILES: CC1(C)Oc2ncnc(N)c2N=C1c1ccc([C@H]2CC[C@H](CC(=O)O)CC2)cc1

residual activity [2]: 69.5% | residual activity [6]: 53% | IC50 [1]: 4.4 µM | residual activity [14]: 45% | residual activity [17]: 80.9%
SMILES: O=C(NCc1ccco1)c1ccc2[nH]c(COc3ccc(C45CC6CC(CC(C6)C4)C5)cc3)nc2c1
Activity (Mus musculus [3]): 21.2 mg/dL | Activity (Mus musculus [4]): 43.2 g | Activity (Mus musculus [5]): 38.9 g | Activity (Mus musculus [7]): 35.1 g | Activity (Mus musculus [8]): 41.8 mg/dL | Activity (Mus musculus [9]): 4.1% | Activity (HepG2): > 50 µM | Activity (Mus musculus [10]): 43.6 mg/dL | Activity (Mus musculus [11]): 73.2 mg/dL | Activity (Mus musculus [12]): 0.94% | Activity (Mus musculus [13]): 40.8 g | Activity (Mus musculus [15]): 42.3 g | Activity (Mus musculus [16]): 3.16%

SMILES: CCCCCCCCCCC[C@@H](C[C@@H]1OC(=O)[C@H]1CCCCCC)OC(=O)[C@H](CC(C)C)NC=O [ORLISTAT]
Activity (Mus musculus [3]): 30.3 mg/dL | Activity (Mus musculus [8]): 40.8 mg/dL | Activity (Mus musculus [18]): 40 g | Activity (Mus musculus [9]): 3.2% | Activity (Mus musculus [10]): 20.5 mg/dL | Activity (Mus musculus [11]): 53.8 mg/dL | Activity (Mus musculus [19]): 37.4 g | Activity (Mus musculus [12]): 0.75% | Activity (Mus musculus [20]): 33.6 g | Activity (Mus musculus [21]): 39.1 g | Activity (Mus musculus [22]): 41.2 g | Activity (Mus musculus [16]): 2.45%

IC50 [1]: 23 µM
SMILES: COC(=O)c1ccc2[nH]c(COc3ccc(C45CC6CC(CC(C6)C4)C5)cc3)nc2c1

IC50 [1]: > 50 µM
SMILES: O=C(NCc1ccco1)c1ccc2nc(COc3ccc(-c4ccccc4)cc3)[nH]c2c1

IC50 [1]: > 50 µM
SMILES: O=C(NCc1ccccc1)c1ccc2nc(COc3ccc(C45CC6CC(CC(C6)C4)C5)cc3)[nH]c2c1

IC50 [1]: 20 µM
SMILES: CC(C)NC(=O)c1ccc2nc(COc3ccc(C45CC6CC(CC(C6)C4)C5)cc3)[nH]c2c1

IC50 [1]: > 50 µM
SMILES: O=C(Nc1ccccc1)c1ccc2[nH]c(COc3ccc(C45CC6CC(CC(C6)C4)C5)cc3)nc2c1

IC50 [1]: > 50 µM
SMILES: O=C(NCc1ccco1)c1ccc2nc(COc3ccccc3)[nH]c2c1

IC50 [1]: > 50 µM
SMILES: CN(C)C(=O)c1ccc2nc(COc3ccc(C45CC6CC(CC(C6)C4)C5)cc3)[nH]c2c1

IC50 [1]: 9 µM
SMILES: CC(C)(C)c1ccc(OCc2nc3cc(C(=O)NCc4ccco4)ccc3[nH]2)cc1

IC50 [1]: 11.3 µM
SMILES: O=C(c1ccc2[nH]c(COc3ccc(C45CC6CC(CC(C6)C4)C5)cc3)nc2c1)N1CCCC1

IC50 [1]: > 50 µM
SMILES: O=C(NCc1cccs1)c1ccc2[nH]c(COc3ccc(C45CC6CC(CC(C6)C4)C5)cc3)nc2c1

inhibition [23]: Active
SMILES: COc1cc(O)c(CC=C(C)C)c(O)c1C(=O)/C=C/c1ccc(O)cc1

IC50 [1]: > 50 µM
SMILES: CC(C)c1cccc(C(C)C)c1NC(=O)c1ccc2nc(COc3ccc(C45CC6CC(CC(C6)C4)C5)cc3)[nH]c2c1

IC50 [1]: 25.4 µM
SMILES: Cc1ccoc1CNC(=O)c1ccc2nc(COc3ccc(C45CC6CC(CC(C6)C4)C5)cc3)[nH]c2c1

IC50 [1]: 8.7 µM
SMILES: O=C(NC[C@H]1CCCO1)c1ccc2nc(COc3ccc(C45CC6CC(CC(C6)C4)C5)cc3)[nH]c2c1

IC50 [1]: 9.5 µM
SMILES: O=C(NC[C@@H]1CCCO1)c1ccc2nc(COc3ccc(C45CC6CC(CC(C6)C4)C5)cc3)[nH]c2c1

IC50 [1]: > 50 µM
SMILES: NC(=O)c1ccc2nc(COc3ccc(C45CC6CC(CC(C6)C4)C5)cc3)[nH]c2c1

IC50 [1]: 27.5 µM
SMILES: O=C(c1ccc2[nH]c(COc3ccc(C45CC6CC(CC(C6)C4)C5)cc3)nc2c1)N1CCCCC1

IC50 [1]: > 50 µM
SMILES: O=C(O)c1ccc2[nH]c(COc3ccc(C45CC6CC(CC(C6)C4)C5)cc3)nc2c1
